What was measured:
[1] = Drug concentration in Lewis rat blood assessed as concentration of parent compound at 1 mg/kg, po measured at 4 hrs by LC-MS/MS analysis; type: ADME, organism-based; settings: read-out: Ct; for concentration at 4 h: Lewis, blood; for concentration: in vivo, 1 mg/kg, 4 h
Method in brief: (§1)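 Lewis rats (n = 2−4) dosed orally at 0.5, 1, 2 or 5 mg/kg; blood parent and phosphate metabolite concentrations and lymphocyte counts taken 4 and 24 h post-dose; phosphate-to-parent ratio from 24 h levels; significance versus vehicle by ANOVA with Dunnett's test.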

[2] = Drug metabolism in Lewis rat blood assessed as concentration of parent compound at 1 mg/kg, po measured at 24 hrs by LC-MS/MS analysis; type: ADME, organism-based; settings: for Ct / concentration: in vivo, 1 mg/kg, 24 h; for Ct: BLD = below limit of detection; for concentration at 24 h: Lewis, blood; for concentration at 24 h / concentration: read-out: Ct; method in brief: as §1
[3] = Reduction in circulating lymphocytes count in Lewis rat at 1 mg/kg, po measured at 24 hrs by hematology analyzer based analysis; type: organism-based; design: scale not given: the % may be the effect or the level left; settings: in vivo; method in brief: as §1
Rattus norvegicus [4] = experiment: Reduction in circulating lymphocytes count in Lewis rat at 1 mg/kg, po measured at 4 hrs by hematology analyzer based analysis; type: functional; design: scale not given: the % may be the effect or the level left; method in brief: as §1
[5] = Pulmonary toxicity in Lewis rat assessed as fold elevation of BAL protein content at 1 mg/kg, po by chemistry analyzer based analysis relative to control; type: organism-based; settings: in vivo
Method in brief: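 Lewis rats dosed orally; bronchoalveolar lavage protein measured at study end, expressed as fold over vehicle control.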

Rattus norvegicus [6] = experiment: Reduction in circulating lymphocytes count in Lewis rat at 2 mg/kg, po measured at 4 hrs by hematology analyzer based analysis; type: functional; design: scale not given: the % may be the effect or the level left
Method in brief: (§2)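 Lewis rats (n = 2−4) dosed orally; whole-blood lymphocyte counts taken 4 h and 24 h after dosing and reduction expressed versus vehicle-treated rats. Significance by ANOVA with Dunnett's test (p < 0.05 vs vehicle). Blood levels of parent and phosphate metabolite measured at the same time points in this PK/PD screen.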

[7] = Ratio of drug metabolism in Lewis rat blood assessed as phosphate ester metabolite to parent drug at 2 mg/kg, po measured at 24 hrs by LC-MS/MS analysis; type: ADME, organism-based; settings: in vivo; method in brief: as §1
[8] = Reduction in circulating lymphocytes count in Lewis rat at 2 mg/kg, po measured at 24 hrs by hematology analyzer based analysis; type: Functional, organism-based; design: scale not given: the % may be the effect or the level left; settings: in vivo; method in brief: as §2
[9] = Drug concentration in Lewis rat blood assessed as concentration of parent compound at 2 mg/kg, po measured at 24 hrs by LC-MS/MS analysis; type: ADME, organism-based; settings: in vivo; for concentration: read-out: Ct; method in brief: as §1
[10] = Half life in Lewis rat at 2 mg/kg, po measured at 4 to 72 hrs; type: ADME, organism-based; settings: Lewis, in vivo, time 4-72 hrs
Method in brief: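 Half-life estimated from oral-dosing blood PK profiles in Lewis rats sampled at four time points: 4, 24, 48 and 72 h.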

[11] = Drug concentration in Lewis rat blood assessed as concentration of parent compound at 2 mg/kg, po measured at 4 hrs by LC-MS/MS analysis; type: ADME, organism-based; settings: Lewis, blood, read-out: Ct; method in brief: as §1
[12] = Drug metabolism in Lewis rat blood assessed as phosphate ester metabolite to parent ratio at 1 mg/kg, po measured at 24 hrs by LC-MS/MS analysis; settings: in vivo
[13] = Cardiotoxicity in human iPSC derived cardiomyocytes assessed as change in heart rate at 1 nM measured over 2 hrs by multi-electrode array relative to control; type: toxicity, cell-based; settings: stem cell-derived cardiomyocyte, 0.001 µM
Method in brief: (§3)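 Phosphate metabolite of each compound prepared and tested on cultured human induced pluripotent stem cell-derived cardiomyocytes at 1 and 10 nM; beat rate change averaged over three or more replicates per concentration unless noted (some n = 2).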

[14] = Cardiotoxicity in human iPSC derived cardiomyocytes assessed as change in heart rate at 10 nM measured over 2 hrs by multi-electrode array relative to control; type: toxicity, cell-based; settings: stem cell-derived cardiomyocyte, 0.01 µM; method in brief: as §3

Row | SMILES | concentration at 4 h [1] | Activity [3] | Activity (Rattus norvegicus [4]) | fold change (FC) [5] | Activity [8] | concentration at 24 h [2] | Activity (Rattus norvegicus [4]; 1 mg/kg, 4 h) | also measured
1 | CCCOCCOC[C@H]1CCc2cc([C@H]3CC[C@](N)(CO)C3)ccc2C1 | 78 nM | 20% | 67% | 2.4 | – | – | – | Ct [2]: Bld
2 | C=CCCOC[C@@H]1CCc2cc([C@H]3CC[C@](N)(CO)C3)ccc2C1 | – | – | – | – | 74% | – | – | Activity (Rattus norvegicus [6]): 55%; Ratio [7]: 0.9; concentration [9]: 48 nM; half-life [10]: 11 h; concentration at 4 h [11]: 170 nM
3 | CCCCCOC[C@H]1CCc2cc([C@H]3CC[C@](N)(CO)C3)ccc2C1 | 12 nM | 32% | 7% | 1.7 | – | 18 nM | – | –
4 | CCCC/C=C\[C@@H]1CCc2cc([C@H]3CC[C@](N)(CO)C3)ccc2C1 | 24 nM | 0% | 4% | – | – | 24 nM | – | Ratio [12]: 0.27
5 | CCCCCOC[C@@H]1CCc2cc([C@H]3CC[C@](N)(CO)C3)ccc2C1 | 27 nM | 80% | 27% | 2 | – | 28 nM | – | –
6 | COCCOC[C@@H]1CCc2cc([C@H]3CC[C@](N)(CO)C3)ccc2C1 | 15 nM | 13% | 16% | 1.3 | – | – | – | Ct [2]: Bld
7 | CCCCOC[C@@H]1CCc2cc([C@H]3CC[C@](N)(CO)C3)ccc2C1 | 66 nM | 71% | 42% | 0.95 | – | 39 nM | – | Ratio [12]: 0.64
8 | CCCOCCOC1CCc2cc([C@H]3CC[C@](N)(CO)C3)ccc2C1 (stereo not given in full) | 46 nM | 70% | 72% | 1.3 | 40% | – | – | Activity (Rattus norvegicus [6]): 0%; Ratio [7]: 2.4; Ct [2]: Bld; Ct ([9]; BLD = below limit of detection): Bld; concentration at 4 h [11]: 100 nM
9 | CCSCCCC1CCc2cc([C@H]3CC[C@](N)(CO)C3)ccc2C1 (single isomer, unassigned) | – | – | – | – | 74% | – | – | Activity [13]: -42%; Activity (Rattus norvegicus [6]): 65%; concentration [9]: 42 nM; half-life [10]: 14 h; concentration at 4 h [11]: 190 nM; Activity [14]: -53%
10 | CCCCCOC1CCc2cc([C@H]3CC[C@](N)(CO)C3)ccc2C1 (stereo in doubt; 10a) | 244 nM | 78% | – | 0.94 | – | 210 nM | 62% | Ratio [12]: 0.86
11 | CCCCCOC1CCc2cc([C@H]3CC[C@](N)(CO)C3)ccc2C1 (stereo in doubt; 10b) | – | 67% | – | – | – | – | 32% | Activity [13]: -12%; concentration [1]: 215 nM; concentration [2]: 240 nM; Ratio [12]: 0.27; Activity [14]: -49%
12 | COCCC1CCc2cc([C@H]3CC[C@](N)(CO)C3)ccc2C1 (stereo in doubt; 21a) | – | – | – | – | 12% | – | – | Activity (Rattus norvegicus [6]): 0%
13 | COCCC1CCc2cc([C@H]3CC[C@](N)(CO)C3)ccc2C1 (stereo in doubt; 21b) | – | – | – | – | 2% | – | – | –
14 | CCCCCCOC1CCc2cc([C@H]3CC[C@](N)(CO)C3)ccc2C1 (stereo in doubt; 30a) | – | 82% | – | 1.1 | – | – | 39% | Activity [13]: -39%; concentration [1]: 53 nM; concentration [2]: 28 nM; Activity [14]: -40%
15 | CCCCCCOC1CCc2cc([C@H]3CC[C@](N)(CO)C3)ccc2C1 (stereo in doubt; 30b) | – | – | – | 1.4 | – | – | 20% | concentration [1]: 362 nM; concentration [2]: 417 nM
16 | CCCCCCCOC1CCc2cc([C@H]3CC[C@](N)(CO)C3)ccc2C1 (stereo in doubt; 33b) | – | – | – | 1 | – | – | 14% | concentration [1]: 40 nM; concentration [2]: 25 nM
